Laboratory results from ChEMBL document CHEMBL4689842, “EUbOPEN Chemogenomics Library wave 1” (2021).

Test system: HEK-293T
Test: Multiplex assay against HEK293T;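 as to Population Tubulin-Different-Phenotype (%): share of the cells with healthy nuclei that show this phenotype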
Format: toxicity, cell-based
Conditions: human
Summary of the method: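 Live cells were stained at seeding with Hoechst33342, BioTracker Green Microtubule Cytoskeleton Dye, MitoTracker Red and Annexin V Alexa Fluor 680. Following compound addition, they were imaged on a CQ1 microscope at 37°C and 5% CO2 and gated by CellPathfinder machine learning into Hoechst high-intensity objects or normal cells, with normal cells split into healthy, pyknosed or fragmented nuclei and pyknosed cells into mitotic or apoptotic. Tubulin, mitochondrial-mass and membrane-permeability phenotypes are per cents of healthy-nucleus cells.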

[1] = 12 h, 1 µM, compound concentration 1 uM, replicate 1
[2] = 12 h, 1 µM, compound concentration 1 uM, replicate 2
[3] = 12 h, 10 µM, compound concentration 10 uM, replicate 1
[4] = 12 h, 10 µM, compound concentration 10 uM, replicate 2
[5] = 24 h, 1 µM, compound concentration 1 uM, replicate 1
[6] = 24 h, 1 µM, compound concentration 1 uM, replicate 2
[7] = 24 h, 10 µM, compound concentration 10 uM, replicate 1
[8] = 24 h, 10 µM, compound concentration 10 uM, replicate 2
[9] = 48 h, 1 µM, compound concentration 1 uM, replicate 1
[10] = 48 h, 1 µM, compound concentration 1 uM, replicate 2
[11] = 48 h, 10 µM, compound concentration 10 uM, replicate 1
[12] = 48 h, 10 µM, compound concentration 10 uM, replicate 2

COc1cc(-n2cnc3cc(-c4ccc(Cl)cc4)sc3c2=O)ccc1OCCN1CCCC1
Population Apoptotic (%) [1]: 59%
Population Fragmented Nuclei (%) [1]: 8%
Population Healthy Nuclei (%) [1]: 32%
Population Hoechst High Intensity Objects (%) [1]: 15%
Population Membrane Permeable-Phenotype (%) [1]: 1%
Population Mitochondria Different-Phenotype (%) [1]: 96%
Population Mitotic Cells (%) [1]: 40%
Population Normal (%) [1]: 84%
Population Pyknosed Nuclei (%) [1]: 58%
Population Tubulin-Different-Phenotype (%) [1]: 93%
Total Cell Count [1]: 212
Population Apoptotic (%) [2]: 20%
Population Fragmented Nuclei (%) [2]: 5%
Population Healthy Nuclei (%) [2]: 40%
Population Hoechst High Intensity Objects (%) [2]: 4%
Population Membrane Permeable-Phenotype (%) [2]: 7%
Population Mitochondria Different-Phenotype (%) [2]: 42%
Population Mitotic Cells (%) [2]: 80%
Population Normal (%) [2]: 95%
Population Pyknosed Nuclei (%) [2]: 53%
Population Tubulin-Different-Phenotype (%) [2]: 60%
Total Cell Count [2]: 265
Population Apoptotic (%) [3]: 57%
Population Fragmented Nuclei (%) [3]: 23%
Population Healthy Nuclei (%) [3]: 1%
Population Hoechst High Intensity Objects (%) [3]: 23%
Population Membrane Permeable-Phenotype (%) [3]: 0%
Population Mitochondria Different-Phenotype (%) [3]: 75%
Population Mitotic Cells (%) [3]: 42%
Population Normal (%) [3]: 76%
Population Pyknosed Nuclei (%) [3]: 74%
Population Tubulin-Different-Phenotype (%) [3]: 75%
Total Cell Count [3]: 285
Population Apoptotic (%) [4]: 79%
Population Fragmented Nuclei (%) [4]: 16%
Population Healthy Nuclei (%) [4]: 15%
Population Hoechst High Intensity Objects (%) [4]: 4%
Population Membrane Permeable-Phenotype (%) [4]: 33%
Population Mitochondria Different-Phenotype (%) [4]: 58%
Population Mitotic Cells (%) [4]: 20%
Population Normal (%) [4]: 95%
Population Pyknosed Nuclei (%) [4]: 67%
Population Tubulin-Different-Phenotype (%) [4]: 66%
Total Cell Count [4]: 242
Population Apoptotic (%) [5]: 72%
Population Fragmented Nuclei (%) [5]: 11%
Population Healthy Nuclei (%) [5]: 37%
Population Hoechst High Intensity Objects (%) [5]: 14%
Population Membrane Permeable-Phenotype (%) [5]: 1%
Population Mitochondria Different-Phenotype (%) [5]: 100%
Population Mitotic Cells (%) [5]: 27%
Population Normal (%) [5]: 85%
Population Pyknosed Nuclei (%) [5]: 50%
Population Tubulin-Different-Phenotype (%) [5]: 86%
Total Cell Count [5]: 207
Population Apoptotic (%) [6]: 27%
Population Fragmented Nuclei (%) [6]: 4%
Population Healthy Nuclei (%) [6]: 61%
Population Hoechst High Intensity Objects (%) [6]: 2%
Population Membrane Permeable-Phenotype (%) [6]: 7%
Population Mitochondria Different-Phenotype (%) [6]: 52%
Population Mitotic Cells (%) [6]: 72%
Population Normal (%) [6]: 97%
Population Pyknosed Nuclei (%) [6]: 33%
Population Tubulin-Different-Phenotype (%) [6]: 66%
Total Cell Count [6]: 325
Population Apoptotic (%) [7]: 73%
Population Fragmented Nuclei (%) [7]: 31%
Population Healthy Nuclei (%) [7]: 0%
Population Hoechst High Intensity Objects (%) [7]: 30%
Population Membrane Permeable-Phenotype (%) [7]: 0%
Population Mitochondria Different-Phenotype (%) [7]: 0%
Population Mitotic Cells (%) [7]: 26%
Population Normal (%) [7]: 69%
Population Pyknosed Nuclei (%) [7]: 68%
Population Tubulin-Different-Phenotype (%) [7]: 0%
Total Cell Count [7]: 277
Population Apoptotic (%) [8]: 90%
Population Fragmented Nuclei (%) [8]: 20%
Population Healthy Nuclei (%) [8]: 22%
Population Hoechst High Intensity Objects (%) [8]: 7%
Population Membrane Permeable-Phenotype (%) [8]: 21%
Population Mitochondria Different-Phenotype (%) [8]: 68%
Population Mitotic Cells (%) [8]: 9%
Population Normal (%) [8]: 92%
Population Pyknosed Nuclei (%) [8]: 57%
Population Tubulin-Different-Phenotype (%) [8]: 48%
Total Cell Count [8]: 228
Population Apoptotic (%) [9]: 53%
Population Fragmented Nuclei (%) [9]: 13%
Population Healthy Nuclei (%) [9]: 62%
Population Hoechst High Intensity Objects (%) [9]: 9%
Population Membrane Permeable-Phenotype (%) [9]: 5%
Population Mitochondria Different-Phenotype (%) [9]: 73%
Population Mitotic Cells (%) [9]: 46%
Population Normal (%) [9]: 90%
Population Pyknosed Nuclei (%) [9]: 23%
Population Tubulin-Different-Phenotype (%) [9]: 67%
Total Cell Count [9]: 312
Population Apoptotic (%) [10]: 20%
Population Fragmented Nuclei (%) [10]: 4%
Population Healthy Nuclei (%) [10]: 79%
Population Hoechst High Intensity Objects (%) [10]: 3%
Population Membrane Permeable-Phenotype (%) [10]: 6%
Population Mitochondria Different-Phenotype (%) [10]: 21%
Population Mitotic Cells (%) [10]: 79%
Population Normal (%) [10]: 96%
Population Pyknosed Nuclei (%) [10]: 16%
Population Tubulin-Different-Phenotype (%) [10]: 57%
Total Cell Count [10]: 539
Population Apoptotic (%) [11]: 76%
Population Fragmented Nuclei (%) [11]: 45%
Population Healthy Nuclei (%) [11]: 0%
Population Hoechst High Intensity Objects (%) [11]: 29%
Population Membrane Permeable-Phenotype (%) [11]: 0%
Population Mitochondria Different-Phenotype (%) [11]: 100%
Population Mitotic Cells (%) [11]: 23%
Population Normal (%) [11]: 70%
Population Pyknosed Nuclei (%) [11]: 54%
Population Tubulin-Different-Phenotype (%) [11]: 100%
Total Cell Count [11]: 270
Population Apoptotic (%) [12]: 89%
Population Fragmented Nuclei (%) [12]: 21%
Population Healthy Nuclei (%) [12]: 28%
Population Hoechst High Intensity Objects (%) [12]: 10%
Population Membrane Permeable-Phenotype (%) [12]: 12%
Population Mitochondria Different-Phenotype (%) [12]: 73%
Population Mitotic Cells (%) [12]: 10%
Population Normal (%) [12]: 89%
Population Pyknosed Nuclei (%) [12]: 50%
Population Tubulin-Different-Phenotype (%) [12]: 38%
Total Cell Count [12]: 256

OC1(c2ccc(Cl)cc2)CCN(Cc2c[nH]c3ccccc23)CC1
Population Apoptotic (%) [1]: 51%
Population Fragmented Nuclei (%) [1]: 20%
Population Healthy Nuclei (%) [1]: 14%
Population Hoechst High Intensity Objects (%) [1]: 15%
Population Membrane Permeable-Phenotype (%) [1]: 4%
Population Mitochondria Different-Phenotype (%) [1]: 63%
Population Mitotic Cells (%) [1]: 48%
Population Normal (%) [1]: 84%
Population Pyknosed Nuclei (%) [1]: 65%
Population Tubulin-Different-Phenotype (%) [1]: 45%
Total Cell Count [1]: 177
Population Apoptotic (%) [2]: 18%
Population Fragmented Nuclei (%) [2]: 6%
Population Healthy Nuclei (%) [2]: 29%
Population Hoechst High Intensity Objects (%) [2]: 6%
Population Membrane Permeable-Phenotype (%) [2]: 7%
Population Mitochondria Different-Phenotype (%) [2]: 34%
Population Mitotic Cells (%) [2]: 81%
Population Normal (%) [2]: 93%
Population Pyknosed Nuclei (%) [2]: 63%
Population Tubulin-Different-Phenotype (%) [2]: 42%
Total Cell Count [2]: 136
Population Apoptotic (%) [3]: 70%
Population Fragmented Nuclei (%) [3]: 11%
Population Healthy Nuclei (%) [3]: 11%
Population Hoechst High Intensity Objects (%) [3]: 15%
Population Membrane Permeable-Phenotype (%) [3]: 7%
Population Mitochondria Different-Phenotype (%) [3]: 100%
Population Mitotic Cells (%) [3]: 29%
Population Normal (%) [3]: 84%
Population Pyknosed Nuclei (%) [3]: 77%
Population Tubulin-Different-Phenotype (%) [3]: 92%
Total Cell Count [3]: 275
Population Apoptotic (%) [4]: 63%
Population Fragmented Nuclei (%) [4]: 5%
Population Healthy Nuclei (%) [4]: 14%
Population Hoechst High Intensity Objects (%) [4]: 9%
Population Membrane Permeable-Phenotype (%) [4]: 17%
Population Mitochondria Different-Phenotype (%) [4]: 89%
Population Mitotic Cells (%) [4]: 36%
Population Normal (%) [4]: 90%
Population Pyknosed Nuclei (%) [4]: 80%
Population Tubulin-Different-Phenotype (%) [4]: 86%
Total Cell Count [4]: 223
Population Apoptotic (%) [5]: 50%
Population Fragmented Nuclei (%) [5]: 22%
Population Healthy Nuclei (%) [5]: 30%
Population Hoechst High Intensity Objects (%) [5]: 16%
Population Membrane Permeable-Phenotype (%) [5]: 3%
Population Mitochondria Different-Phenotype (%) [5]: 70%
Population Mitotic Cells (%) [5]: 49%
Population Normal (%) [5]: 83%
Population Pyknosed Nuclei (%) [5]: 46%
Population Tubulin-Different-Phenotype (%) [5]: 42%
Total Cell Count [5]: 210
Population Apoptotic (%) [6]: 27%
Population Fragmented Nuclei (%) [6]: 6%
Population Healthy Nuclei (%) [6]: 52%
Population Hoechst High Intensity Objects (%) [6]: 5%
Population Membrane Permeable-Phenotype (%) [6]: 8%
Population Mitochondria Different-Phenotype (%) [6]: 30%
Population Mitotic Cells (%) [6]: 72%
Population Normal (%) [6]: 94%
Population Pyknosed Nuclei (%) [6]: 40%
Population Tubulin-Different-Phenotype (%) [6]: 50%
Total Cell Count [6]: 171
Population Apoptotic (%) [7]: 76%
Population Fragmented Nuclei (%) [7]: 14%
Population Healthy Nuclei (%) [7]: 3%
Population Hoechst High Intensity Objects (%) [7]: 16%
Population Membrane Permeable-Phenotype (%) [7]: 0%
Population Mitochondria Different-Phenotype (%) [7]: 100%
Population Mitotic Cells (%) [7]: 23%
Population Normal (%) [7]: 83%
Population Pyknosed Nuclei (%) [7]: 81%
Population Tubulin-Different-Phenotype (%) [7]: 100%
Total Cell Count [7]: 282
Population Apoptotic (%) [8]: 89%
Population Fragmented Nuclei (%) [8]: 5%
Population Healthy Nuclei (%) [8]: 8%
Population Hoechst High Intensity Objects (%) [8]: 8%
Population Membrane Permeable-Phenotype (%) [8]: 15%
Population Mitochondria Different-Phenotype (%) [8]: 73%
Population Mitotic Cells (%) [8]: 10%
Population Normal (%) [8]: 91%
Population Pyknosed Nuclei (%) [8]: 85%
Population Tubulin-Different-Phenotype (%) [8]: 84%
Total Cell Count [8]: 238
Population Apoptotic (%) [9]: 58%
Population Fragmented Nuclei (%) [9]: 19%
Population Healthy Nuclei (%) [9]: 53%
Population Hoechst High Intensity Objects (%) [9]: 13%
Population Mitochondria Different-Phenotype (%) [9]: 41%
Population Mitotic Cells (%) [9]: 41%
Population Normal (%) [9]: 86%
Population Pyknosed Nuclei (%) [9]: 26%
Population Tubulin-Different-Phenotype (%) [9]: 31%
Total Cell Count [9]: 247
Population Apoptotic (%) [10]: 7%
Population Fragmented Nuclei (%) [10]: 7%
Population Healthy Nuclei (%) [10]: 70%
Population Hoechst High Intensity Objects (%) [10]: 2%
Population Membrane Permeable-Phenotype (%) [10]: 6%
Population Mitochondria Different-Phenotype (%) [10]: 15%
Population Mitotic Cells (%) [10]: 92%
Population Normal (%) [10]: 97%
Population Pyknosed Nuclei (%) [10]: 22%
Population Tubulin-Different-Phenotype (%) [10]: 39%
Total Cell Count [10]: 264
Population Apoptotic (%) [11]: 71%
Population Fragmented Nuclei (%) [11]: 22%
Population Healthy Nuclei (%) [11]: 0%
Population Hoechst High Intensity Objects (%) [11]: 18%
Population Membrane Permeable-Phenotype (%) [11]: 0%
Population Mitochondria Different-Phenotype (%) [11]: 100%
Population Mitotic Cells (%) [11]: 28%
Population Normal (%) [11]: 81%
Population Pyknosed Nuclei (%) [11]: 77%
Population Tubulin-Different-Phenotype (%) [11]: 100%
Total Cell Count [11]: 295
Population Apoptotic (%) [12]: 89%
Population Fragmented Nuclei (%) [12]: 19%
Population Healthy Nuclei (%) [12]: 19%
Population Hoechst High Intensity Objects (%) [12]: 4%
Population Membrane Permeable-Phenotype (%) [12]: 4%
Population Mitochondria Different-Phenotype (%) [12]: 71%
Population Mitotic Cells (%) [12]: 10%
Population Normal (%) [12]: 95%
Population Pyknosed Nuclei (%) [12]: 60%
Population Tubulin-Different-Phenotype (%) [12]: 95%
Total Cell Count [12]: 224
